{
  "source": "ChEMBL document CHEMBL4665824",
  "about": "“Characterization and Discovery of a Selective Small-Molecule Modulator of Mitochondrial Complex I Targeting a Unique Binding Site” (J Med Chem, 2020)",
  "key": {"Mus musculus [1]": {"species": "Mus musculus", "assay": "Binding affinity to purified C57BL/6 mouse cerebral cortex mitochondrial complex 1 assessed as labelling of 51 kDa sub unit at 10 uM in presence of ZCM-I-1 incubated for 45 mins under irradiation by SDS-PAGE analysis", "settings": "Mitochondria", "in_short": "(§1)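 Preincubated with DMSO or competitor 45 min at 4 °C, then photoaffinity probe added for 30 min at 4 °C. Irradiated 365 nm, 10 min on ice, then run on SDS-PAGE. Read by in-gel fluorescence (488 nm excitation), or after streptavidin pull-down by silver stain. Three independent experiments.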"}, "Mus musculus [2]": {"species": "Mus musculus", "assay": "Binding affinity to purified C57BL/6 mouse cerebral cortex mitochondrial complex 1 assessed as labelling of 24 kDa sub unit at 10 uM in presence of ZCM-I-1 incubated for 45 mins under irradiation by SDS-PAGE analysis", "settings": "Mitochondria", "in_short": "as §1"}, "Mus musculus [3]": {"species": "Mus musculus", "assay": "Binding affinity to purified C57BL/6 mouse cerebral cortex mitochondrial complex 1 assessed as labelling of 75 kDa sub unit at 10 uM in presence of ZCM-I-1 incubated for 45 mins under irradiation by SDS-PAGE analysis", "settings": "Mitochondria", "in_short": "as §1"}, "Mus musculus [4]": {"species": "Mus musculus", "assay": "Binding affinity to purified C57BL/6 mouse cerebral cortex mitochondrial complex 1 assessed as labelling of IF site ( 49 kDa) sub unit at 10 uM in presence of ZCM-I-1 incubated for 45 mins under irradiation by SDS-PAGE analysis", "settings": "Mitochondria", "in_short": "as §1"}, "MC65": {"system": "MC65", "assay": "Inhibition of mitochondrial complex 1 in human MC65 cells assessed as protective potency concentration", "type": "cell-based"}, "Mus musculus [5]": {"species": "Mus musculus", "assay": "Binding affinity to purified C57BL/6 mouse cerebral cortex mitochondrial complex 1 assessed as labelling of 13 kDa sub unit at 10 uM in presence of ZCM-I-1 incubated for 45 mins under irradiation by SDS-PAGE analysis", "settings": "Mitochondria", "in_short": "as §1"}, "Mus musculus [6]": {"species": "Mus musculus", "assay": "Binding affinity to purified C57BL/6 mouse cerebral cortex mitochondrial complex 1 assessed as labelling of 13 kDa sub unit at 10 uM in presence of NADH incubated for 45 mins under irradiation by SDS-PAGE analysis", "settings": "Mitochondria", "in_short": "as §1"}, "Mus musculus [7]": {"species": "Mus musculus", "assay": "Binding affinity to purified C57BL/6 mouse cerebral cortex mitochondrial complex 1 assessed as labelling of 75 kDa sub unit at 10 uM in presence of NADH incubated for 45 mins under irradiation by SDS-PAGE analysis", "settings": "Mitochondria", "in_short": "as §1"}, "Mus musculus [8]": {"species": "Mus musculus", "assay": "Binding affinity to purified C57BL/6 mouse cerebral cortex mitochondrial complex 1 assessed as labelling of 51 kDa sub unit at 10 uM in presence of IQ site inhibitor rotenone incubated for 45 mins under irradiation by SDS-PAGE analysis", "settings": "Mitochondria", "in_short": "as §1"}, "Mus musculus [9]": {"species": "Mus musculus", "assay": "Binding affinity to purified C57BL/6 mouse cerebral cortex mitochondrial complex 1 assessed as labelling of 24 kDa sub unit at 1 to 10 uM incubated for 45 mins under irradiation by SDS-PAGE analysis", "settings": "Mitochondria, dose microM 1-10, time 45.0 min", "in_short": "as §1"}, "Mus musculus [10]": {"species": "Mus musculus", "assay": "Binding affinity to purified C57BL/6 mouse cerebral cortex mitochondrial complex 1 assessed as labelling of 13 kDa sub unit at 1 to 10 uM incubated for 45 mins under irradiation by SDS-PAGE analysis", "settings": "Mitochondria, dose microM 1-10, time 45.0 min", "in_short": "as §1"}, "Mus musculus [11]": {"species": "Mus musculus", "assay": "Binding affinity to purified C57BL/6 mouse cerebral cortex mitochondrial complex 1 assessed as labelling of 49 kDa sub unit at 10 uM in presence of IQ site inhibitor rotenone incubated for 45 mins under irradiation by SDS-PAGE analysis", "settings": "Mitochondria", "in_short": "as §1"}, "Mus musculus [12]": {"species": "Mus musculus", "assay": "Binding affinity to purified C57BL/6 mouse cerebral cortex mitochondrial complex 1 assessed as labelling of 75 kDa sub unit at 1 to 10 uM incubated for 45 mins under irradiation by SDS-PAGE analysis", "settings": "Mitochondria, dose microM 1-10, time 45.0 min", "in_short": "as §1"}, "Mus musculus [13]": {"species": "Mus musculus", "assay": "Binding affinity to purified C57BL/6 mouse cerebral cortex mitochondrial complex 1 assessed as labelling of 75 kDa sub unit at 10 uM in presence of IQ site inhibitor rotenone incubated for 45 mins under irradiation by SDS-PAGE analysis", "settings": "Mitochondria", "in_short": "as §1"}, "Mus musculus [14]": {"species": "Mus musculus", "assay": "Binding affinity to purified C57BL/6 mouse cerebral cortex mitochondrial complex 1 assessed as labelling of 24 kDa sub unit at 10 uM in presence of NADH incubated for 45 mins under irradiation by SDS-PAGE analysis", "settings": "Mitochondria", "in_short": "as §1"}, "Mus musculus [15]": {"species": "Mus musculus", "assay": "Binding affinity to purified C57BL/6 mouse cerebral cortex mitochondrial complex 1 assessed as labelling of 51 kDa sub unit at 10 uM in presence of NADH incubated for 45 mins under irradiation by SDS-PAGE analysis", "settings": "Mitochondria", "in_short": "as §1"}, "Mus musculus [16]": {"species": "Mus musculus", "assay": "Binding affinity to purified C57BL/6 mouse cerebral cortex mitochondrial complex 1 assessed as labelling of 13 kDa sub unit at 10 uM in presence of IQ site inhibitor rotenone incubated for 45 mins under irradiation by SDS-PAGE analysis", "settings": "Mitochondria", "in_short": "as §1"}, "Mus musculus [17]": {"species": "Mus musculus", "assay": "Binding affinity to purified C57BL/6 mouse cerebral cortex mitochondrial complex 1 assessed as labelling of 51 kDa sub unit at 10 uM in presence of FMN incubated for 45 mins under irradiation by SDS-PAGE analysis", "settings": "Mitochondria", "in_short": "as §1"}, "Mus musculus [18]": {"species": "Mus musculus", "assay": "Binding affinity to purified C57BL/6 mouse cerebral cortex mitochondrial complex 1 assessed as labelling of IF site ( 49 kDa) sub unit at 1 to 10 uM incubated for 45 mins under irradiation by SDS-PAGE analysis", "settings": "Mitochondria, dose microM 1-10, time 45.0 min", "in_short": "as §1"}, "[19]": {"assay": "Drug localization in mitochondria mouse cortical neuron at 25 uM incubated for 4 hrs by immunocytochemistry", "type": "ADME", "settings": "cortical neurone", "in_short": "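Mouse primary cortical neurons (E15.5 C57BL/6J cortex, DIV 10–12; cytarabine 1 μM from DIV 3–6) given 25 μM probe for 4 h, then Mitotracker Red CMXRos (25 nM) for 30 min. Washed by half-media exchanges with phenol-red-free medium. Imaged live by confocal microscopy, 63x/1.4 NA oil objective.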"}, "Mus musculus [20]": {"species": "Mus musculus", "assay": "Binding affinity to purified C57BL/6 mouse cerebral cortex mitochondrial complex 1 assessed as labelling of 51 kDa sub unit at 1 to 10 uM incubated for 45 mins under irradiation by SDS-PAGE analysis", "settings": "Mitochondria, dose microM 1-10, time 45.0 min", "in_short": "as §1"}, "Mus musculus [21]": {"species": "Mus musculus", "assay": "Binding affinity to purified C57BL/6 mouse cerebral cortex mitochondrial complex 1 assessed as labelling of 24 kDa sub unit at 10 uM in presence of FMN incubated for 45 mins under irradiation by SDS-PAGE analysis", "settings": "Mitochondria", "in_short": "as §1"}, "[22]": {"assay": "Drug localization in mitochondria human MC65 cells at 3 uM incubated for 3.5 hrs by immunocytochemistry", "type": "ADME", "settings": "mc65, 3.5 h", "in_short": "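MC65 cells plated 24 h on poly-D-lysine coverslips, given 3 μM probe for 3.5 h, then MitoTracker Red (300 nM) for 30 min. Fixed in 4% formaldehyde 15 min, DAPI-stained, mounted. Imaged by confocal microscopy (63x/1.40 oil) and analysed for colocalization coefficients.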"}, "Mus musculus [23]": {"species": "Mus musculus", "assay": "Binding affinity to purified C57BL/6 mouse cerebral cortex mitochondrial complex 1 assessed as labelling of 49 kDa sub unit at 10 uM in presence of FMN incubated for 45 mins under irradiation by SDS-PAGE analysis", "settings": "Mitochondria", "in_short": "as §1"}, "Mus musculus [24]": {"species": "Mus musculus", "assay": "Binding affinity to purified C57BL/6 mouse cerebral cortex mitochondrial complex 1 assessed as labelling of 49 kDa sub unit at 10 uM in presence of NADH incubated for 45 mins under irradiation by SDS-PAGE analysis", "settings": "Mitochondria", "in_short": "as §1"}, "Mus musculus [25]": {"species": "Mus musculus", "assay": "Inhibition of mitochondrial complex 1 in permeabilized mouse brain mitochondria assessed as reduction in ROS production at 1 uM incubated for 1 hr after TC removal by Amplex Red and horseradish peroxidase based assay"}, "Mus musculus [26]": {"species": "Mus musculus", "assay": "Binding affinity to purified C57BL/6 mouse cerebral cortex mitochondrial complex 1 assessed as labelling of 13 kDa sub unit at 10 uM in presence of FMN incubated for 45 mins under irradiation by SDS-PAGE analysis", "settings": "Mitochondria", "in_short": "as §1"}, "Mus musculus [27]": {"species": "Mus musculus", "assay": "Binding affinity to purified C57BL/6 mouse cerebral cortex mitochondrial complex 1 assessed as labelling of 24 kDa sub unit at 10 uM in presence of IQ site inhibitor rotenone incubated for 45 mins under irradiation by SDS-PAGE analysis", "settings": "Mitochondria", "in_short": "as §1"}, "Mus musculus [28]": {"species": "Mus musculus", "assay": "Binding affinity to purified C57BL/6 mouse cerebral cortex mitochondrial complex 1 assessed as labelling of 75 kDa sub unit at 10 uM in presence of FMN incubated for 45 mins under irradiation by SDS-PAGE analysis", "settings": "Mitochondria", "in_short": "as §1"}},
  "note": "The source made the active and inactive calls. The calls are words filed in the database; no cut-off is given here.",
  "data": [
    {"smiles": "COc1ccc2[nH]cc(CCNC(=O)C(CCC3(CCc4cn(CCOCCOCCNC(=O)CCCCC5SCC6NC(=O)NC65)nn4)N=N3)C(=O)CCc3ccc(O)cc3)c2c1", "note": "(centres undefined)", "values": [
      {"measurement": "Activity", "setting": "Mus musculus [1]", "value": "inactive"},
      {"measurement": "Activity", "setting": "Mus musculus [2]", "value": "inactive"},
      {"measurement": "Activity", "setting": "Mus musculus [3]", "value": "inactive"},
      {"measurement": "Activity", "setting": "Mus musculus [4]", "value": "inactive"},
      {"measurement": "INH", "setting": "MC65", "value": "> 3", "unit": "nM"},
      {"measurement": "Activity", "setting": "Mus musculus [5]", "value": "inactive"}
    ]},
    {"smiles": "COc1ccc2[nH]cc(CCNC(=O)C(CCC3(CCc4cn(CCCNc5ccc([N+](=O)[O-])c6nonc56)nn4)N=N3)C(=O)CCc3ccc(O)cc3)c2c1", "note": "(centres undefined)", "values": [
      {"measurement": "Activity", "setting": "Mus musculus [6]", "value": "inactive"},
      {"measurement": "Activity", "setting": "Mus musculus [7]", "value": "inactive"},
      {"measurement": "Activity", "setting": "Mus musculus [8]", "value": "Active"},
      {"measurement": "Activity", "setting": "Mus musculus [9]", "value": "Active"},
      {"measurement": "Activity", "setting": "Mus musculus [10]", "value": "Active"},
      {"measurement": "Activity", "setting": "Mus musculus [1]", "value": "inactive"},
      {"measurement": "Activity", "setting": "Mus musculus [11]", "value": "Active"},
      {"measurement": "Activity", "setting": "Mus musculus [12]", "value": "Active"},
      {"measurement": "Activity", "setting": "Mus musculus [13]", "value": "Active"},
      {"measurement": "Activity", "setting": "Mus musculus [14]", "value": "inactive"},
      {"measurement": "Activity", "setting": "Mus musculus [2]", "value": "inactive"},
      {"measurement": "Activity", "setting": "Mus musculus [15]", "value": "inactive"},
      {"measurement": "Activity", "setting": "Mus musculus [16]", "value": "Active"},
      {"measurement": "Activity", "setting": "Mus musculus [17]", "value": "inactive"},
      {"measurement": "Activity", "setting": "Mus musculus [18]", "value": "Active"},
      {"measurement": "Drug uptake", "setting": "[19]", "value": "Active"},
      {"measurement": "Activity", "setting": "Mus musculus [20]", "value": "Active"},
      {"measurement": "Activity", "setting": "Mus musculus [4]", "value": "inactive"},
      {"measurement": "Activity", "setting": "Mus musculus [21]", "value": "inactive"},
      {"measurement": "Drug uptake", "setting": "[22]", "value": "Active"},
      {"measurement": "Activity", "setting": "Mus musculus [23]", "value": "inactive"},
      {"measurement": "INH", "setting": "MC65", "value": 96.8, "unit": "nM"},
      {"measurement": "Activity", "setting": "Mus musculus [24]", "value": "inactive"},
      {"measurement": "inhibition", "setting": "Mus musculus [25]", "value": "inactive"},
      {"measurement": "Activity", "setting": "Mus musculus [5]", "value": "inactive"},
      {"measurement": "Activity", "setting": "Mus musculus [26]", "value": "inactive"},
      {"measurement": "Activity", "setting": "Mus musculus [27]", "value": "Active"},
      {"measurement": "Activity", "setting": "Mus musculus [28]", "value": "inactive"}
    ]}
  ]
}
